Assays:
A10 [1] = assay: Percent decrease in fluorescence in a membrane potential assay using the A10 cell line derived from embryonic rat aorta at 0.1 uM; format: functional
Method in brief: (§1)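 Postconfluent A10 cells (passage ≤20, grown in DMEM/15% FBS) equilibrated ≥15 min at 37 °C in 5 μM DiBAC₄(3) in EBSS with 20 mM HEPES, pH 7.3. Compound added from 1000X DMSO or water stocks. Fluorescence (ex 488, em 525 nm) imaged every 60 s at 37 °C from a field of about 50 cells and normalized between experiments.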

A10 [2] = assay: Percent decrease in fluorescence in a membrane potential assay using the A10 cell line derived from embryonic rat aorta at 1.0 uM; format: functional; method in brief: as §1
A10 [3] = assay: Percent decrease in fluorescence in a membrane potential assay using the A10 cell line derived from embryonic rat aorta at 0.001 uM; format: functional; method in brief: as §1
A10 [4] = assay: Percent decrease in fluorescence in a membrane potential assay using the A10 cell line derived from embryonic rat aorta at 0.01 uM; format: functional; method in brief: as §1
A10 [5] = assay: Percent decrease in fluorescence in a membrane potential assay using the A10 cell line derived from embryonic rat aorta at 10.0 uM; format: functional; method in brief: as §1
Rattus norvegicus [6] = assay: Change in mean arterial pressure in anesthetized female rats at a dose of 0.03 mg/kg and a cumulative dose of 0.04 mg/kg; format: functional, Artery
Method in brief: (§2)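 Fasted female Sprague-Dawley rats, 200–250 g, under iv α-chloralose/urethane/pentobarbital anesthesia. Mean arterial pressure recorded continuously through a femoral artery catheter, after 30 min postsurgical equilibration. Compound given iv in 20% DMA/saline as step doses (initial plus three higher) at 20-min intervals. ΔMAP from pretreatment averaged over 4–5 rats per group; vehicle controls pooled n = 6.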

Rattus norvegicus [7] = assay: Change in mean arterial pressure in anesthetized female rats at a dose of 0.30 mg/kg and a cumulative dose of 0.44 mg/kg; format: functional, Artery; method in brief: as §2
Rattus norvegicus [8] = assay: Change in heart rate in beats per minute in anesthetized female rats at a dose of 0.01 mg/kg and a cumulative dose of 0.01 mg/kg; format: functional
Method in brief: (§3)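 Fasted female Sprague-Dawley rats, 200–250 g, anesthetized iv with α-chloralose 40 mg/kg, urethane 20 mg/kg and pentobarbital 20 mg/kg. Femoral vein cannulated for dosing; heart rate taken by tachograph triggered from the arterial pulse. Rectal temperature kept at 36–38 °C. Drug given iv in 20% DMA/saline as four rising bolus steps 20 min apart. ΔHR from pretreatment is the mean of 4–5 rats.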

Rattus norvegicus [9] = assay: Change in mean arterial pressure in anesthetized female rats at a dose of 0.01 mg/kg and a cumulative dose of 0.01 mg/kg; format: functional, Artery; method in brief: as §2
Rattus norvegicus [10] = assay: Change in heart rate in beats per minute in anesthetized female rats at a dose of 0.03 mg/kg and a cumulative dose of 0.04 mg/kg; format: functional; method in brief: as §3
Rattus norvegicus [11] = assay: Change in heart rate in beats per minute in anesthetized female rats at a dose of 0.10 mg/kg and a cumulative dose of 0.14 mg/kg; format: functional; method in brief: as §3
Rattus norvegicus [12] = assay: Change in heart rate in beats per minute in anesthetized female rats at a dose of 0.30 mg/kg and a cumulative dose of 0.44 mg/kg; format: functional; method in brief: as §3
Rattus norvegicus [13] = assay: Change in mean arterial pressure in anesthetized female rats at a dose of 0.10 mg/kg and a cumulative dose of 0.14 mg/kg; format: functional, Artery; method in brief: as §2
Rattus norvegicus [14] = assay: Change in heart rate in beats per minute in anesthetized female rats at a dose of 0.030 mg/kg and a cumulative dose of 0.044 mg/kg; format: functional; method in brief: as §3
Rattus norvegicus [15] = assay: Change in mean arterial pressure in anesthetized female rats at a dose of 0.010 mg/kg and a cumulative dose of 0.014 mg/kg; format: functional, Artery; method in brief: as §2
Rattus norvegicus [16] = assay: Change in heart rate in beats per minute in anesthetized female rats at a dose of 0.010 mg/kg and a cumulative dose of 0.014 mg/kg; format: functional; method in brief: as §3
Rattus norvegicus [17] = assay: Change in mean arterial pressure in anesthetized female rats at a dose of 0.003 mg/kg and a cumulative dose of 0.004 mg/kg; format: functional, Artery; method in brief: as §2
Rattus norvegicus [18] = assay: Change in mean arterial pressure in anesthetized female rats at a dose of 0.001 mg/kg and a cumulative dose of 0.001 mg/kg; format: functional, Artery; method in brief: as §2
Rattus norvegicus [19] = assay: Change in heart rate in beats per minute in anesthetized female rats at a dose of 0.001 mg/kg and a cumulative dose of 0.001 mg/kg; format: functional; method in brief: as §3
Rattus norvegicus [20] = assay: Change in heart rate in beats per minute in anesthetized female rats at a dose of 0.003 mg/kg and a cumulative dose of 0.004 mg/kg; format: functional; method in brief: as §3
Rattus norvegicus [21] = assay: Change in mean arterial pressure in anesthetized female rats at a dose of 0.030 mg/kg and a cumulative dose of 0.044 mg/kg; format: functional, Artery; method in brief: as §2

CC(C)NC1=NC(=O)C2(CC(C)(C)Oc3ccc(Br)cc32)N1 (stereo unspecified)
Decrease (A10 [1]): 5% | Decrease (A10 [2]): 22%

CNC1=NC(=O)C2(CC(C)(C)Oc3ccc([N+](=O)[O-])cc32)N1 (stereo unspecified)
Decrease (A10 [3]): <5% | Decrease (A10 [4]): 15% | Decrease (A10 [1]): 38%

CC(C)(C)CNC1=NC(=O)C2(CC(C)(C)Oc3ccccc32)N1 (stereo unspecified)
Decrease (A10 [5]): 7%

CNC1=NC(=O)C2(CC(C)(C)Oc3ccc(F)cc32)N1 (stereo unspecified)
Decrease (A10 [5]): 14% | Decrease (A10 [2]): 11%

CCOC1=NC(=O)C2(CC(C)(C)Oc3ccc(Br)cc32)N1 (stereo unspecified)
Decrease (A10 [1]): 5% | Decrease (A10 [2]): 20%

CCNC1=NC(=O)C2(CC(C)(C)Oc3ccc([N+](=O)[O-])cc32)N1 (stereo unspecified)
Decrease (A10 [3]): 9% | Decrease (A10 [4]): 13% | Decrease (A10 [1]): 28%

CSC1=NC(=O)C2(CC(C)(C)Oc3ccc(F)cc32)N1 (stereo unspecified)
Decrease (A10 [5]): 27% | Decrease (A10 [2]): 9%

CCCSC1=NC(=O)C2(CC(C)(C)Oc3ccc(C#N)cc32)N1 (stereo unspecified)
Decrease (A10 [1]): <5% | Decrease (A10 [2]): 17%

CCNC1=NC(=O)C2(CC(C)(C)Oc3ccc(C#N)cc32)N1 (stereo unspecified)
Decrease (A10 [1]): 8% | Decrease (A10 [2]): 25%

CC(C)NC1=NC(=O)C2(CC(C)(C)Oc3ccc(C#N)cc32)N1 (stereo unspecified)
Decrease (A10 [1]): <5% | Decrease (A10 [2]): 10%

CCNC1=NC(=O)C2(CC(C)(C)Oc3ccc(F)cc32)N1 (stereo unspecified)
Delta MAP (Rattus norvegicus [6]): -10.7 mmHg | Delta MAP (Rattus norvegicus [7]): -44.6 mmHg | Delta HR (Rattus norvegicus [8]): -0.4 beats min-1 | Delta MAP (Rattus norvegicus [9]): -7.1 mmHg | Delta HR (Rattus norvegicus [10]): 1.7 beats min-1 | Delta HR (Rattus norvegicus [11]): 38 beats min-1 | Decrease (A10 [1]): 19% | Delta HR (Rattus norvegicus [12]): 45.6 beats min-1 | Decrease (A10 [2]): 24% | Delta MAP (Rattus norvegicus [13]): -28 mmHg

CCSC1=NC(=O)C2(CC(C)(C)Oc3ccc(Br)cc32)N1 (stereo unspecified)
Delta MAP (Rattus norvegicus [6]): -16.3 mmHg | Delta MAP (Rattus norvegicus [7]): -25 mmHg | Decrease (A10 [3]): 7% | Delta HR (Rattus norvegicus [8]): 15.5 beats min-1 | Decrease (A10 [4]): 11% | Delta MAP (Rattus norvegicus [9]): -2.5 mmHg | Delta HR (Rattus norvegicus [10]): 29 beats min-1 | Delta HR (Rattus norvegicus [11]): 16.5 beats min-1 | Decrease (A10 [1]): 18% | Delta HR (Rattus norvegicus [12]): 17.5 beats min-1 | Delta MAP (Rattus norvegicus [13]): -21.5 mmHg

CCOC1=NC(=O)C2(CC(C)(C)Oc3ccccc32)N1 (stereo unspecified)
Decrease (A10 [5]): <5%

CSC1=NC(=O)C2(CC(C)(C)Oc3ccc(C#N)cc32)N1 (stereo unspecified)
Decrease (A10 [5]): 25% | Decrease (A10 [2]): 5%

CSC1=NC(=O)C2(CC(C)(C)Oc3ccc([N+](=O)[O-])cc32)N1 (stereo unspecified)
Decrease (A10 [4]): 8% | Decrease (A10 [1]): 11% | Decrease (A10 [2]): 16%

CCNC1=NC(=O)C2(CC(C)(C)Oc3ccc(Br)cc32)N1 (stereo unspecified)
Decrease (A10 [1]): 26% | Decrease (A10 [2]): 19%

CNC1=NC(=O)C2(CC(C)(C)Oc3ccc(Br)cc32)N1 (stereo unspecified)
Decrease (A10 [1]): 22% | Decrease (A10 [2]): 17%

CCCNC1=NC(=O)C2(CC(C)(C)Oc3ccccc32)N1 (stereo unspecified)
Decrease (A10 [2]): 7%

CCCNC1=NC(=O)C2(CC(C)(C)Oc3ccc(C#N)cc32)N1 (stereo unspecified)
Delta MAP (Rattus norvegicus [6]): -50.8 mmHg | Delta MAP (Rattus norvegicus [7]): -70 mmHg | Delta HR (Rattus norvegicus [8]): 13.8 beats min-1 | Decrease (A10 [4]): <5% | Delta MAP (Rattus norvegicus [9]): -23.6 mmHg | Delta HR (Rattus norvegicus [10]): 19.2 beats min-1 | Delta HR (Rattus norvegicus [11]): 29.8 beats min-1 | Decrease (A10 [1]): 21% | Delta HR (Rattus norvegicus [12]): 39.2 beats min-1 | Decrease (A10 [2]): 27% | Delta MAP (Rattus norvegicus [13]): -66.2 mmHg

CCCNC1=NC(=O)C2(CC(C)(C)Oc3ccc(Br)cc32)N1 (stereo unspecified)
Delta MAP (Rattus norvegicus [6]): -56.7 mmHg | Delta MAP (Rattus norvegicus [7]): -70.6 mmHg | Delta HR (Rattus norvegicus [8]): 44.9 beats min-1 | Decrease (A10 [4]): 12% | Delta MAP (Rattus norvegicus [9]): -25.6 mmHg | Delta HR (Rattus norvegicus [10]): 25.6 beats min-1 | Delta HR (Rattus norvegicus [11]): 46.3 beats min-1 | Decrease (A10 [1]): 28% | Delta HR (Rattus norvegicus [12]): 92.8 beats min-1 | Delta MAP (Rattus norvegicus [13]): -70.1 mmHg

CSC1=NC(=O)C2(CC(C)(C)Oc3ccc(Br)cc32)N1 (stereo unspecified)
Decrease (A10 [1]): 6% | Decrease (A10 [2]): 27%

CCCNC1=NC(=O)C2(CC(C)(C)Oc3ccc([N+](=O)[O-])cc32)N1 (stereo unspecified)
Delta HR (Rattus norvegicus [14]): 31.8 beats min-1 | Decrease (A10 [3]): 8% | Delta MAP (Rattus norvegicus [15]): -66 mmHg | Decrease (A10 [4]): 19% | Delta HR (Rattus norvegicus [16]): 3.8 beats min-1 | Decrease (A10 [1]): 28% | Delta MAP (Rattus norvegicus [17]): -51.3 mmHg | Delta MAP (Rattus norvegicus [18]): -19.8 mmHg | Delta HR (Rattus norvegicus [19]): 6.8 beats min-1 | Delta HR (Rattus norvegicus [20]): 3.3 beats min-1 | Delta MAP (Rattus norvegicus [21]): -72 mmHg

CNC1=NC(=O)C2(CC(C)(C)Oc3ccc(C#N)cc32)N1 (stereo unspecified)
Decrease (A10 [1]): <5% | Decrease (A10 [2]): 19%

CCCNC1=NC(=O)C2(CC(C)(C)Oc3ccc(F)cc32)N1 (stereo unspecified)
Decrease (A10 [1]): 10% | Decrease (A10 [2]): 17%

CCCSC1=NC(=O)C2(CC(C)(C)Oc3ccc(Br)cc32)N1 (stereo unspecified)
Decrease (A10 [1]): 6% | Decrease (A10 [2]): 15%

CCOC1=NC(=O)C2(CC(C)(C)Oc3ccc(F)cc32)N1 (stereo unspecified)
Decrease (A10 [5]): 13% | Decrease (A10 [2]): <5%

CCSC1=NC(=O)C2(CC(C)(C)Oc3ccc(C#N)cc32)N1 (stereo unspecified)
Decrease (A10 [5]): 24% | Decrease (A10 [2]): 6%

CSC1=NC(=O)C2(CC(C)(C)Oc3ccccc32)N1 (stereo unspecified)
Decrease (A10 [5]): <5%

CC(C)NC1=NC(=O)C2(CC(C)(C)Oc3ccc(F)cc32)N1 (stereo unspecified)
Decrease (A10 [5]): 22% | Decrease (A10 [2]): 5%

CC(C)NC1=NC(=O)C2(CC(C)(C)Oc3ccccc32)N1 (stereo unspecified)
Decrease (A10 [5]): 13%

CC1(C)Oc2ccc(C#N)cc2C(N2CCCC2=O)C1O (stereo unspecified) [CROMAKALIM]
Delta MAP (Rattus norvegicus [6]): -22.6 mmHg | Delta MAP (Rattus norvegicus [7]): -52.7 mmHg | Delta HR (Rattus norvegicus [8]): 33.8 beats min-1 | Delta MAP (Rattus norvegicus [9]): -14.7 mmHg | Delta HR (Rattus norvegicus [10]): 53.4 beats min-1 | Delta HR (Rattus norvegicus [11]): 65.6 beats min-1 | Decrease (A10 [1]): <5% | Delta HR (Rattus norvegicus [12]): 63 beats min-1 | Decrease (A10 [2]): 22% | Delta MAP (Rattus norvegicus [13]): -36.1 mmHg
